According to ChEMBL document CHEMBL1131182, “Anti-AIDS agents. 34. Synthesis and structure-activity relationships of betulin derivatives as anti-HIV agents” (J Med Chem, 1998):
pEC50, pIC50: −log10 of the molar value.

Legend:
[1] = Therapeutic Index is the […] of the IC50 to that of EC50; type: cell-based; conditions: human, H9 cells; read-out: TI
[2] = test system: H9; experiment: Anti-HIV activity against acutely infected H9 lymphocytes. Activity expressed as concentration of compound able to suppress HIV replication by 50%.; type: functional, cell-based; conditions: Homo sapiens
Summary of the method: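 H9 cells (RPMI 1640, 10% FCS, L-glutamine, 37 °C, 5% CO2, log phase) infected 1 h with HIV-1 IIIB at MOI 0.1-0.01, washed and plated at 4 × 10^5 cells/mL with DMSO-dissolved samples (screen 100, 20, 4, 0.8 µg/mL final, further dilutions for actives). After 4 days, supernatant p24 was measured by antigen-capture ELISA against a standard curve. EC50 is 50% suppression of replication; at least two experiments averaged.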

[3] = test system: H9; experiment: Anti-HIV activity against acutely infected H9 lymphocytes. Activity expressed as concentration of compound toxic to 50% of mock-infected H9 cells.; type: functional, cell-based; conditions: Homo sapiens
Summary of the method: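 Uninfected H9 cells were exposed to DMSO-dissolved samples (screen 100, 20, 4, 0.8 µg/mL final) for 4 days at 37 °C, 5% CO2. Remaining cells were counted with a counter against medium-only controls. IC50 is the concentration toxic to 50% of mock-infected cells; at least two experiments averaged.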

[4] = test system: H9; experiment: Anti-HIV activity was measured in […] by MAGI assay; type: functional, cell-based; conditions: Homo sapiens
Summary of the method: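 HeLa-CD4/β-gal cells were plated at 10 000/well in DMEM with G418 500 µg/mL and hygromycin 250 µg/mL for 1 day. They were then infected with virus dilutions in the presence of varying drug for 2 days at 37 °C. Cells were fixed (1% formaldehyde, 0.2% glutaraldehyde) and stained with X-gal 0.4 mg/mL. Blue cells were counted, and EC50 was taken as a 50% reduction in infected cells.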

Row | Compound | pEC50 [2] | pEC50 [4] | selectivity ratio [1] | pIC50 [3]
1 | C=C(C)[C@@H]1CC[C@]2(COC(C)=O)CC[C@]3(C)[C@H](CC[C@@H]4[C@@]5(C)CC[C@H](OC(C)=O)C(C)(C)[C@@H]5CC[C@]43C)[C@@H]12 [BETULIN DIACETATE] | < 3.72 | – | < 1 | < 3.72
2 | C=C(COC(C)=O)[C@@H]1CC[C@]2(COC(C)=O)CC[C@]3(C)[C@H](CC[C@@H]4[C@@]5(C)CC[C@H](OC(C)=O)C(C)(C)[C@@H]5CC[C@]43C)[C@@H]12 | 4.99 | – | 2.5 | 4.60
3 | C=C(CO)[C@@H]1CC[C@]2(CO)CC[C@]3(C)[C@H](CC[C@@H]4[C@@]5(C)CC[C@H](O)C(C)(C)[C@@H]5CC[C@]43C)[C@@H]12 [30-HYDROXY-BETULIN] | 4.29 | – | 2.8 | < 3.85
4 | C=C(C)[C@@H]1CC[C@]2(CO)CC[C@]3(C)[C@H](CC[C@@H]4[C@@]5(C)CC[C@@H](O)C(C)(C)[C@@H]5CC[C@]43C)[C@@H]12 [3-EPI-BETULIN] | 5.44 | – | 3.4 | 4.91

Now from value to compound, other results behind:

Row | pEC50 [2] | pEC50 [4] | Compound | selectivity ratio [1] | pIC50 [3]
5 | 7.23 | – | CC(CC(=O)O)CC(=O)OC[C@]12CC[C@@H](C(C)C)[C@@H]1[C@H]1CC[C@@H]3[C@@]4(C)CC[C@H](OC(=O)CC(C)CC(=O)O)C(C)(C)[C@@H]4CC[C@@]3(C)[C@]1(C)CC2 (stereo partly drawn) | 325 | 4.72
6 | 5.32 | – | C=C(C)[C@@H]1CC[C@]2(CNC(=O)CC3(CC(=O)O)CCCC3)CC[C@]3(C)[C@H](CC[C@@H]4[C@@]5(C)CC[C@H](NC(=O)CC6(CC(=O)O)CCCC6)C(C)(C)[C@@H]5CC[C@]43C)[C@@H]12 | 3.1 | 4.82
7 | 8.41 | – | C=C(C)[C@@H]1CC[C@]2(COC(=O)CC(C)CC(=O)O)CC[C@]3(C)[C@H](CC[C@@H]4[C@@]5(C)CC[C@H](OC(=O)CC(C)CC(=O)O)C(C)(C)[C@@H]5CC[C@]43C)[C@@H]12 (stereo partly drawn) | 5310 | 4.68
8 | 5.33 | – | CC(C)[C@@H]1CC[C@]2(COC(=O)CCC(=O)O)CC[C@]3(C)[C@H](CC[C@@H]4[C@@]5(C)CC[C@H](OC(=O)CCC(=O)O)C(C)(C)[C@@H]5CC[C@]43C)[C@@H]12 | 6.2 | 4.54
9 | 8.27 | – | C=C(COC(=O)CC1(CC(=O)O)CCCC1)[C@@H]1CC[C@]2(COC(=O)CC3(CC(=O)O)CCCC3)CC[C@]3(C)[C@H](CC[C@@H]4[C@@]5(C)CC[C@H](OC(=O)CC6(CC(=O)O)CCCC6)C(C)(C)[C@@H]5CC[C@]43C)[C@@H]12 | 1190 | 5.16
10 | – | 7.43 | Cc1cn([C@H]2C[C@H](N=[N+]=[N-])[C@@H](CO)O2)c(=O)[nH]c1=O [ZIDOVUDINE] | – | –
